Data set [1] addresses Human immunodeficiency virus type 1 reverse transcriptase (Human immunodeficiency virus 1, UniProt Q72547, K103N). In words: Inhibition of HIV1 wild-type reverse transcriptase K103N mutant using [3H]dTTP by scintillation counting.
Data set [2] in a line: Cytotoxicity against human MT4 cells assessed as cell viability by MTT assay. The format is cell-based. In a few lines:
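Mock-infected MT-4 cells exposed to a range of compound concentrations. Viable cells measured by MTT colorimetry at day 5. CC₅₀ = concentration causing 50% death of non-infected cells. Means of two to three independent experiments, each in triplicate.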

The subject of data set [3] is Human immunodeficiency virus 2. As to the kind of experiment: Antiviral activity against HIV-2 ROD infected in human CEM cells assessed as protection of cells monitored by giant cell formation by microscopy. It is filed as functional, organism-based. The following applies: Human immunodeficiency virus 2, ISOLATE ROD, CCRF-CEM. The procedure, abridged: (§1)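 Human CEM cultures (~3 × 10⁵ cells/mL) infected with ~100 CCID₅₀ per mL of HIV-1 IIIB or HIV-2 ROD, seeded with serial compound dilutions. Incubated 4 days at 37 °C; syncytium (giant cell) formation scored by microscopy. EC₅₀ = concentration protecting cells from viral cytopathicity by 50%. Means of two to three independent experiments, each in triplicate.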

Data set [4] relates to Human immunodeficiency virus 1. As to the kind of experiment: Ratio of EC50 for HIV1 harboring reverse transcriptase Y181C mutant to EC50 for wild type HIV1 NL4.3. The format is functional. In a few lines: (§2)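 Fold change is the EC50 against the named mutant strain divided by the EC50 against wild-type HIV-1 NL4-3. […] Means of 2–3 independent experiments in triplicate.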

Data set [5] has as its system Human immunodeficiency virus 1. As to the kind of experiment: Ratio of efavirenz EC50 to compound EC50 for HIV1 harboring reverse transcriptase L100I mutant infected in human MT4 cells. It is filed as functional.
The subject of data set [6] is Human immunodeficiency virus 1. In words: Antiviral activity against HIV1 harboring reverse transcriptase K103N mutant infected in human MT4 cells assessed as inhibition of virus-induced cell death measured after 5 days of infection by MTT method. The following applies: Human immunodeficiency virus 1, MT4, 120 h. It is filed as functional, organism-based. The procedure, abridged:
(§3)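 MT-4 cells infected with the named NNRTI-resistant HIV-1 RT mutant strain, in the presence of a range of compound concentrations. Viable cells counted at day 5 post-infection by tetrazolium (MTT) colorimetry. […] Mean of 2–3 independent experiments, each in triplicate.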

Data set [7] deals with Human immunodeficiency virus 1. In words: Antiviral activity against HIV1 3B infected in human CEM cells assessed as protection of cells monitored by giant cell formation by microscopy. It is filed as functional, organism-based. The following applies: Human immunodeficiency virus 1, 3B, CCRF-CEM. In a few lines:
as §1

Data set [8] has as its system Human immunodeficiency virus 1. As to the kind of experiment: Antiviral activity against HIV1 harboring reverse transcriptase Y181C mutant infected in human MT4 cells assessed as inhibition of virus-induced cell death measured after 5 days of infection by MTT method. The following applies: Human immunodeficiency virus 1, MT4, 120 h. The format is functional, organism-based. The procedure, abridged: as §3
For orientation: Formazan colour is commonly taken as a measure of viable cells.

The test system of data set [9] is Human immunodeficiency virus 1. In words: Ratio of AZT EC50 to compound EC50 for HIV1 harboring reverse transcriptase K103N mutant infected in human MT4 cells. The format is functional.
Data set [10] concerns Human immunodeficiency virus 1. As to the kind of experiment: Antiviral activity against HIV1 harboring reverse transcriptase K103N/Y181C double mutant infected in human MT4 cells assessed as inhibition of virus-induced cell death measured after 5 days of infection by MTT method. The format is functional, organism-based. The following applies: Human immunodeficiency virus 1, MT4, 120 h. The procedure, abridged:
as §3

Data set [11] can be described thus: Selectivity index, ratio of CC50 for human MT4 cells to EC50 for HIV1 NL4.3 infected in human MT4 cells. It is filed as toxicity, cell-based. The note with it: read-out: Ratio CC50/EC50. The procedure, abridged:
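Ratio CC₅₀/EC₅₀. CC₅₀ is from mock-infected MT-4 cells and EC₅₀ from HIV-1 NL4-3-infected MT-4 cells, both read by MTT at day 5 post-infection.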

For data set [12], the system named is Human immunodeficiency virus 1. In words: Ratio of efavirenz EC50 to compound EC50 for HIV1 harboring reverse transcriptase K103N mutant infected in human MT4 cells. The format is functional.
Data set [13] concerns Human immunodeficiency virus 1. In words: Ratio of efavirenz EC50 to compound EC50 for HIV1 harboring reverse transcriptase Y181C mutant infected in human MT4 cells. It is filed as functional.
Data set [14] has as its target Human immunodeficiency virus type 1 reverse transcriptase (Human immunodeficiency virus 1, UniProt Q72547, L100I). As to the kind of experiment: Inhibition of HIV1 wild-type reverse transcriptase L100I mutant using [3H]dTTP by scintillation counting. In a few lines: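 RNA-dependent DNA polymerase activity of recombinant RT (2–4 nM) on poly(rA)/oligo(dT) 10:1 with [3H]dTTP (1 Ci/mmol). Incubation at 37 °C. Acid-insoluble radioactivity collected on GF/C filters after 5% cold TCA, counted by scintillation.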

Data set [15] deals with Human immunodeficiency virus 1. In words: Ratio of EC50 for HIV1 harboring reverse transcriptase […] mutant to EC50 for wild type HIV1 NL4.3. The format is functional. The procedure, abridged: as §2
The test system of data set [16] is Human immunodeficiency virus 1. As to the kind of experiment: Antiviral activity against HIV1 NL4.3 infected in human MT4 cells assessed as inhibition of virus-induced cell death measured after 5 days of infection by MTT method. The format is functional, organism-based. The note with it: Human immunodeficiency virus 1, NL4.3, MT4, 120 h. In a few lines:
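Lymphoid MT-4 cells (NIH AIDS Reagent Program) infected with HIV-1 NL4-3 in the presence of varying compound concentrations. On day 5 post-infection, viable cells were counted by MTT tetrazolium colorimetry. EC₅₀ = concentration inhibiting virus-induced cell death by 50%. Means of two to three independent experiments, each in triplicate.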

Data set [17] relates to Human immunodeficiency virus 1. In words: Ratio of EC50 for HIV1 harboring reverse transcriptase K103N mutant to EC50 for wild type HIV1 NL4.3. The format is functional. The procedure, abridged:
as §2

In data set [18] the test system is Human immunodeficiency virus 1. In words: Antiviral activity against HIV1 harboring reverse transcriptase […] mutant infected in human MT4 cells assessed as inhibition of virus-induced cell death measured after 5 days of infection by MTT method. The format is functional, organism-based. The following applies: Human immunodeficiency virus 1, MT4, 120 h. In a few lines:
as §3

The target in data set [19] is T1, Human immunodeficiency virus type 1 reverse transcriptase (Human immunodeficiency virus 1, UniProt Q72547). In words: Inhibition of HIV1 wild-type reverse transcriptase Y181I/Y181C mutant using [3H]dTTP by scintillation counting.
Data set [20] deals with Human immunodeficiency virus 1. In words: Ratio of EC50 for HIV1 harboring reverse transcriptase K103N/Y181C double mutant to EC50 for wild type HIV1 NL4.3. It is filed as functional. In a few lines:
as §2

The target of data set [21] is T1, Human immunodeficiency virus type 1 reverse transcriptase. As to the kind of experiment: Inhibition of HIV1 wild-type reverse transcriptase using [3H]dTTP by scintillation counting.
Data set [22] concerns Human immunodeficiency virus 1. As to the kind of experiment: Antiviral activity against HIV1 harboring reverse transcriptase Y188L mutant infected in human MT4 cells assessed as inhibition of virus-induced cell death measured after 5 days of infection by MTT method. It is filed as functional, organism-based. The following applies: Human immunodeficiency virus 1, MT4, 120 h. The procedure, abridged: as §3

The subject of data set [23] is Human immunodeficiency virus 1. As to the kind of experiment: Ratio of EC50 for HIV1 harboring reverse transcriptase Y188L mutant to EC50 for wild type HIV1 NL4.3. The format is functional. The procedure, abridged: as §2
For data set [24], the system named is Human immunodeficiency virus 1. In words: Ratio of EC50 for HIV1 harboring reverse transcriptase K103N mutant to EC50 for wild type HIV1 3B. The format is functional.
The test system of data set [25] is Human immunodeficiency virus 1. As to the kind of experiment: Ratio of efavirenz EC50 to compound EC50 for HIV1 harboring reverse transcriptase Y188L mutant infected in human MT4 cells. The format is functional.

A value given as a limit tells only on which side of the number the result lay.

For orientation: IC50 means the concentration that gives 50% inhibition. The low end stands for higher potency, the high end for lower potency. For orientation: CC50 means the concentration that lowers cell viability or growth by half. The EC50 is the concentration that produces a half-maximal response. With `Cc1cc(C)cc(S(=O)(=O)c2c(C(=O)NCc3cccc(F)c3)[nH]c3ccc(Cl)cc23)c1`, the IC50 in data set [1] is 160 nM; in [14], 40 nM; in data set [19], over 20000 nM; in data set [21], 70 nM. In addition, the CC50 in [2] was over 53100 nM. Also, the EC50 was over 10000 nM in data set [3]; 4.4 nM in data set [6]; 4.3 nM in data set [7]; 4.3 nM in data set [8]; 13900 nM in [10]; 0.68 nM in data set [16]. In data set [18], the EC50 was determined as 5 nM. In addition, the “Ratio EC50” value in data set [4] is 6.3; in data set [5], 10; in data set [9] it was over 3; in data set [12], over 546; in data set [13], 37; in data set [15], 7.4. For the same compound, the results for the “Ratio EC50” value in data set [17] and in [20] were 6.5 and 20391, respectively. Besides, in [11], the selectivity ratio is over 78100.

Regarding `Cc1cc(C)cc(S(=O)(=O)c2c(C(=O)NCc3ccccc3F)[nH]c3ccc(Cl)cc23)c1`, the IC50 was 100 nM in [1], 70 nM in data set [14], over 20000 nM in [19] and 180 nM in data set [21]. The CC50 in data set [2] is over 53100 nM. Besides, the EC50 in [3] was over 2000 nM; in data set [6], 7.8 nM; in data set [7] it was 3.6 nM; in data set [8], 220 nM; in data set [10] it was 2140 nM; in [16], 0.68 nM. The concentration giving a half-maximal response (EC50) in data set [18] was found to be 5.4 nM. The “Ratio EC50” value in data set [4] worked out at 324; in data set [5], 10; in data set [15] it was 7.9; in [17] it was 11.5; in [20], 3153. Further, in data set [11], the selectivity ratio was over 78100.

Consider `Cc1cc(C)cc(S(=O)(=O)c2c(C(=O)NC(C)Cc3ccccc3)[nH]c3ccc(Cl)cc23)c1` (racemic), for which the “Ratio EC50” value in [4] is on record as over 11; in data set [23] it was over 11; in data set [24] it was 5.8; in data set [15], 4.2; in data set [20] it was 23. For the same compound, the EC50 in data set [22] is over 1000 nM; in data set [6] it was 530 nM; in [7], 91 nM; in data set [8], over 1000 nM; in data set [10], over 2080 nM; in data set [18], 380 nM.

For the compound `Cc1cc(C)cc(S(=O)(=O)c2c(C(=O)NCc3ccc(N)cc3)[nH]c3ccc(Cl)cc23)c1`, the figures for the IC50 in data set [1], in data set [19] and in data set [21] were 34 nM, 201 nM and 7.7 nM, respectively. The CC50 in data set [2] amounted to 6370 nM. In addition, the “Ratio EC50” value in data set [4] was 52; in [23] it was 2338; in data set [9] it was over 3; in data set [25], 1.5; in data set [12] it was over 546; in data set [17], 20. Besides, in data set [20], the “Ratio EC50” value was 2847. Besides, the EC50 in [22] came out at 491 nM; in data set [6], 4.2 nM; in [8], 11 nM; in data set [10], 598 nM; in data set [16] it was 0.21 nM.

In the case of `Cc1cc(C)cc(S(=O)(=O)c2c(C(=O)NCc3ccccc3[N+](=O)[O-])[nH]c3ccc(Cl)cc23)c1`, the IC50 in [1] is 23 nM; in data set [19], over 20000 nM; in data set [21], 23 nM. Moreover, the CC50 in data set [2] is over 50200 nM. For the same compound, the “Ratio EC50” value in data set [4] was determined as 20; in data set [23], 351; in [25] it was 2.7; in data set [17], 7.5; in data set [20], 2335. Further, the EC50 is 281 nM in data set [22]; 6 nM in data set [6]; 16 nM in [8]; 1870 nM in data set [10]; 0.8 nM in data set [16]. Moreover, the selectivity ratio in [11] is over 62800.
